# Compound activity from PubChem.
# Only some compounds are listed: those with a hit (about 1.5% of all), similar ones and a draw of the others.
# CAL PDZ FP-1: blocks peptide binding to human CAL PDZ domain | 0.02% of 330,000 active | Q9HD26 | purified CAL PDZ, TMR-peptide fluorescence polarization, 1 h | inhibition, % at 20 µM;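 active means highest replicate inhibition of at least 40%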;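 further: plate controls were DMSO neutral control wells for no effect and unlabeled competitor peptide control wells for full effect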
#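 Control set: unlabelled peptide and DMSO controls / Material: purified CerCALP PDZ construct / Timing: 1 h incubation at room temperature before polarization reading / Doses: 20 µM, one dose / Detection: fluorescence polarization (mP)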
# Keap1 Nrf2 FP: Keap1-Nrf2 (human) interaction inhibition; 0.15% of 340,000 active; AID 504523; Q14145; inhibition, % at 9.4 µM; Keap1 Kelch-Nrf2 peptide fluorescence polarization, 1536-well; in the data active means inhibition above about 12%;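 further: human Keap1 Kelch domain with fluorescein labeled Nrf2 9mer peptide probe; 0% = neutral control wells and 100% = peptide positive control; higher means more block of Keap1 binding to Nrf2 peptide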
# Target sequence (Q14145 whole entry, looked up, the tested form may be a part): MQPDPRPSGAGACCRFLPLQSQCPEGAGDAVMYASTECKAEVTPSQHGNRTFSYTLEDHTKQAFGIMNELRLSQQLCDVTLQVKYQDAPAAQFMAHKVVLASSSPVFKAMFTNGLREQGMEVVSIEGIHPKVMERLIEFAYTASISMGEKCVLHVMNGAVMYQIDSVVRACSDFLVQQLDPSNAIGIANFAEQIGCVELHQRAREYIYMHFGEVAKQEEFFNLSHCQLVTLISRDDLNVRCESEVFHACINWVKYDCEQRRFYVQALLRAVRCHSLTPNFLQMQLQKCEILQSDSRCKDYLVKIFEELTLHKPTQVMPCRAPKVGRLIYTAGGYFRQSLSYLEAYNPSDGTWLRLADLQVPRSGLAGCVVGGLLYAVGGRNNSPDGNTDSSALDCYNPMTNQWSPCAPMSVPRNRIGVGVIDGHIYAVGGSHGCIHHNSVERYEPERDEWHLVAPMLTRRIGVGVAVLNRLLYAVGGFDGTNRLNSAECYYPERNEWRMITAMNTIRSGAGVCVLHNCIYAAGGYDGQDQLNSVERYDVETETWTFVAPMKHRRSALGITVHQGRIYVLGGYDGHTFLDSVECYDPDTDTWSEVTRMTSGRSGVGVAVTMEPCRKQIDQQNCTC
# LANA-H2A inh: blocks KSHV LANA binding to histone H2A/H2B. Q9QR71. cell-free LANA-H2A/H2B peptide, fluorescence polarization. inhibition, % (concentration not given with the values). 0.6% of 320,000 active; in the data active means inhibition mostly above about 10%, no sharp cut-off; inactive means mostly below about 6.7%
# LANA DNA inh: inhibitors of KSHV LANA C-terminal domain DNA binding; MBP-C-LANA/FAM-LBS DNA binding, fluorescence polarization; inhibition, % at 9 µM; 0.078% of 340,000 active; AID 504423;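 active means highest replicate inhibition at or above 60% at 9 µM, even if other replicates fall short; inactive means all replicates below 60% inhibition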;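 further: 0% = neutral control wells and 100% = 4 µM acridine orange control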
# CAL PDZ FP-2: blocks peptide binding to the human CAL PDZ domain. inhibition, % at 24.9 µM. AID 602252. 0.92% of 300,000 active. purified CAL PDZ, TMR-peptide fluorescence polarization, 1 h;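 active means mean inhibition of at least 30% with at least half of replicates also reaching 30%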;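 further: 0% = DMSO neutral control and 100% = excess unlabeled competitor peptide PRC23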
# CaV13 FRET inh: Disruptors of the CACNA1D IQ motif to Ca2+-dependent inactivation inhibitor domain association, primary screening, Förster resonance energy transfer in intact living …; inhibition, % at 12.3 µM; 0.098% of 340,000 active; HEK cells, CFP/YFP FRET ICDI-IQ, plate reader, 10 min; percent FRET-ratio fall versus neutral wells;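 active means mean replicate inhibition of at least 30% and at least 1% of replicates passing that level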;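 further: 0% = median of the neutral control wells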
# An asterisk follows results filed as active; / = no result given; + = active, no number; ! = not active in a repeat.
SMILES,CAL PDZ FP-1,Keap1 Nrf2 FP,LANA-H2A inh,LANA DNA inh,CAL PDZ FP-2,CaV13 FRET inh
c1ccc(-n2ncc3c(NCCN4CCOCC4)ncnc32)cc1,-0.2,1.8,3.7,-1.9,-2.2,-4.8
Cc1cc(C(=O)COC(=O)CCc2nc3ccccc3s2)c(C)n1C,-1.7,-3.9,12.5*,-1.1,/,-3.8
COCCN(C(=O)COC(=O)CCc1nc2ccccc2s1)c1c(N)n(Cc2ccccc2)c(=O)[nH]c1=O,-2.2,2.9,3.4,-1.4,-4.4,-9.7
CC(C)CC1NC(=O)N(CC(=O)NC2CCCCC2)C1=O (centres undefined),-1.2,-4.6,/,-0.5,0.0,-7.3
Cc1nc(N2CCOCC2)c2cc(-c3ccccc3)sc2n1,-1.5,-0.3,-8.1,1.3,-5.7,-4.4
COC(=O)CCC[C@H](C)[C@@H](NS(=O)(=O)c1ccc(C)cc1)C(C)(C)C,/,/,/,/,/,-5.5
COC(=O)c1ccc(NC(=O)CNc2ccccc2)cc1,-1.0,-3.0,-1.8,0.3,42.9*,6.6
Brc1ccc(-n2cnc(-c3ccccc3)c2)cc1,-2.9,-4.9,3.9,-0.6,51.3*,-4.0
CCCN(CC(=O)Nc1ccccc1OC)C(=O)c1ccccn1,-0.3,4.3,-1.6,-1.6,74.1*,-9.8
C[C@H](O)[C@@H]1CN2CCc3ccc(-c4ccc5c(c4)OCO5)cc3[C@@H]2C[C@@H]1N(C)C(=O)c1cccc(Cl)c1,/,/,/,/,/,-4.3
CCOC(=O)C1(Cc2ccc(Cl)cc2)CCN(C(=O)CCc2cnccn2)CC1,0.6,-2.2,0.8,0.2,-1.1,-4.0
CCOc1ccccc1CN1CCC(n2nccc2NC(=O)C2CCCC2)CC1,112.1*,0.5,6.8,-0.3,5.3,/
CCC(C)NC(=O)c1ccccc1NC(=O)Nc1ccccc1 (centres undefined),-2.5,-3.2,15.8*,0.9,1.6,-5.5
CCOc1ccc(C(=O)c2cc3ccc(O)cc3oc2=O)cc1,0.3,5.6,-0.5,0.0,/,89.9*
O=C(CN1C(=O)c2ccccc2C1=O)N1CCN(c2ccccc2)CC1,-0.8,1.0,5.4,0.7,39.7*,-2.9
COc1cccc(OC)c1C(=O)NNC(=O)c1ccc(F)cc1,-0.7,-1.9,5.5,0.1,68.0*,-6.7
CC(=O)Nc1ccc(Oc2nc(-c3cccnc3)nc3sc4c(c23)CCCC4)cc1,-0.5,-5.1,2.8,1.4,67.2*,/
COCCn1c(C)cc(C2=NNC(=Nc3ccc(OC)cc3)SC2)c1C,0.4,0.4,-2.1,-3.0,-5.7,/
COc1ccc(/C=C/C(=O)Nc2nnc(C(C)C)s2)cc1OC,/,/,19.7*,/,/,-3.8
CC(=O)n1cc(/C=N/NC(=O)c2ccc(Cl)cc2)c2ccccc21,-0.3,-4.8,-1.4,1.5,-3.4,-3.1
CCCC(=O)n1nc(-c2ccc(C)cc2)nc1NCc1ccco1,1.9,-4.9,-1.0,-5.6,80.6*,-2.0
O=C(/C=C/[C@H]1O[C@@H](n2ccc(=O)[nH]c2=O)[C@H](O)[C@@H]1O)NCCN1CCCC1,/,/,/,/,/,-3.2
O=C(O)Cc1ccc(O)c(F)c1,-0.4,-4.1,47.0*!,-2.3,-1.2,-4.1
O=C(OCC(=O)N1CCC(Cc2ccccc2)CC1)c1ccccc1,-2.2,-2.9,/,1.2,31.2*,-6.6
CC(C)CN1CCN(Cc2nc3ccccc3s2)CC1CCO (centres undefined),-3.5,-9.0,-1.2,0.6,0.7,-5.6
SMILES,CAL PDZ FP-1,Keap1 Nrf2 FP,LANA-H2A inh,LANA DNA inh,CAL PDZ FP-2,CaV13 FRET inh
CCOc1ccc(CN2CCN(Cc3cccn3-c3cccnc3)CC2CCO)cc1 (centres undefined),-0.6,-2.8,3.8,-0.4,78.0*,-7.9
C=CCCC[C@H]1OC(=O)[C@H](C)NC(=O)[C@H](C(C)C)NC(=O)[C@@H]2CCCN2C(=O)[C@H](Cc2ccccc2)OC(=O)[C@@H](C(C)C)N(C)C(=O)[C@H](C(C)C)NC(=O)C1(C)C,/,/,/,/,/,-4.7
CSc1nsc(SCC(=O)NCc2ccc(C)cc2)n1,/,1.5,-1.8,-1.2,71.1*,-4.6
O=C(O)CCN1C(=O)NC2(CCCC2)C1=O,-1.4,-1.4,-2.7,1.2,-1.7,-3.2
CCn1nnnc1SCC(=O)c1cc(OC)ccc1OC,0.2,-7.8,-0.7,0.2,40.8*,/
COc1ccccc1-c1cc(C(=O)NCCN2CCOCC2)no1,-0.5,2.1,15.5*,1.2,/,-9.5
c1ccc2c(c1)CCCN2Cc1nnc2n1CCCCC2,-1.9,5.2,58.8*,21.0,-0.7,/
CCOC(=O)C1=CCN(S(=O)(=O)c2ccccc2Cl)C1c1ccc(Cl)cc1 (centres undefined),/,/,/,/,/,-2.4
